One assay has as its system Pseudomonas aeruginosa. In words: Antimicrobial activity against Pseudomonas aeruginosa PAO1 H103. Format: functional.
The target in assay [1] is Luciferin 4-monooxygenase (Photinus pyralis) (UniProt P08659). In words: Inhibition of Photinus pyralis fire fly luciferase assessed as reduction in light production at 10 times MIC for Pseudomonas aeruginosa PAO1 H103 by ATP bioluminescence assay. The method, boiled down: (§1)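 Firefly luciferase kit mix (luciferin, MgSO4, DTT, EDTA, BSA, tricine) was combined with peptide at 1, 3 or 10× MIC against P. aeruginosa PAO1 H103. ATP (200 µM) was added to start the reaction and luminescence was read, with an ATP standard curve. Activity was scored by the lowest MIC multiple giving ≥75% loss of light.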
Sequence of Luciferin 4-monooxygenase (Photinus pyralis) (P08659 whole entry): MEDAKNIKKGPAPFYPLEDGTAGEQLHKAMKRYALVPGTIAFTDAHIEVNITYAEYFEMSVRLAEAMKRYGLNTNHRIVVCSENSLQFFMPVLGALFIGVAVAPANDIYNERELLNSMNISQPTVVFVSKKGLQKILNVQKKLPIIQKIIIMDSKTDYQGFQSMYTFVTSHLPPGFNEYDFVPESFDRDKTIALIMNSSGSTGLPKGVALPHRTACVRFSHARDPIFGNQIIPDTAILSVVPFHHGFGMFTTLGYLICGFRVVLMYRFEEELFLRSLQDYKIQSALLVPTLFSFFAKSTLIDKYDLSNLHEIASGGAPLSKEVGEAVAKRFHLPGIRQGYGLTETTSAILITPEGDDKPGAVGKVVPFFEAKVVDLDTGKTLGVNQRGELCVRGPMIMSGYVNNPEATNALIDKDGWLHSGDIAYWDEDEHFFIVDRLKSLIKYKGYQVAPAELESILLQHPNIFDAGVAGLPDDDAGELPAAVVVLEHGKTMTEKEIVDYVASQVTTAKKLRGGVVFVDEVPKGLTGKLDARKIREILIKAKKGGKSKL

Assay [2] in a line: Inhibition of DnaK assessed as reduction in ATP turnover at MIC for Pseudomonas aeruginosa PAO1 H103 by ATPase assay. The method, boiled down: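 DnaK ATPase run in 20 mM HEPES pH 8, 10 mM Mg acetate, 100 mM NaCl with 200 µM [α-32P]ATP (~8 Ci/mmol) and peptide at 1× MIC (control without peptide), 37°C for 15 min. Stopped with EDTA/SDS and imaged by phosphorimager. Turnover was taken as the ADP fraction of total spots, corrected for no-protein background, mean of two independent assays.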

Assay [3] can be described thus: Inhibition of DNA polymerase assessed as reduction in PCR products at MIC for Pseudomonas aeruginosa PAO1 H103 by qPCR. A general note: Real-time PCR tracks product formation cycle by cycle.
Assay [4] addresses Luciferin 4-monooxygenase (Photinus pyralis) (UniProt P08659). Put plainly: Inhibition of Photinus pyralis fire fly luciferase assessed as reduction in light production at 3 times MIC for Pseudomonas aeruginosa PAO1 H103 by ATP bioluminescence assay. The method, boiled down:
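Commercial ATP bioluminescence kit with lyophilized firefly luciferase, luciferin, MgSO4, DTT, EDTA, BSA and tricine buffer. An ATP standard curve was run. Peptide was premixed with the kit solution, and ATP (200 µM) was added to start the reaction. Luminescence was read. Peptides were tested at 1×, 3× and 10× their MIC against P. aeruginosa PAO1 H103. Scoring was ≥75% loss of light at 3× MIC.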

For assay [5] the target is unchanged. In words: Inhibition of Photinus pyralis fire fly luciferase assessed as reduction in light production at 1 times MIC for Pseudomonas aeruginosa PAO1 H103 by ATP bioluminescence assay. The method, boiled down: as §1
The nature of assay [6]: Inhibition of DNA polymerase assessed as reduction in PCR products at 3 times MIC for Pseudomonas aeruginosa PAO1 H103 by qPCR.

The results in this text go back to ChEMBL document CHEMBL1671728, “Short cationic antimicrobial peptides interact with ATP” (2010).

Converted amounts (≈) assume the structure as drawn. The source made the active and inactive calls. Square brackets hold non-standard residues; d marks the D form. Peptide text beside a SMILES is read from it. Orn = NCCC[C@H](N)C(=O)O

Consider `CC[C@H](C)[C@H](NC(=O)CNC(=O)[C@@H](NC(=O)[C@H](CCCCN)NC(=O)[C@H](CCCCN)NC(=O)[C@H](Cc1ccccc1)NC(=O)[C@H](CC(C)C)NC(=O)[C@H](CCCCN)NC(=O)[C@H](Cc1c[nH]c2ccccc12)NC(=O)[C@@H](N)CCCCN)[C@@H](C)CC)C(=O)NCC(=O)N[C@@H](C)C(=O)N[C@H](C(=O)N[C@@H](CC(C)C)C(=O)N[C@@H](CCCCN)C(=O)N[C@H](C(=O)N[C@@H](CC(C)C)C(=O)N[C@H](C(=O)N[C@H](C(=O)NCC(=O)N[C@@H](CC(C)C)C(=O)N1CCC[C@H]1C(=O)N[C@@H](C)C(=O)N[C@@H](CC(C)C)C(=O)N[C@H](C(=O)N[C@@H](CO)C(=O)O)[C@@H](C)CC)[C@@H](C)O)[C@@H](C)O)C(C)C)C(C)C`, for which the MIC (in general, the smallest concentration in the dilution series that meets the test's criterion for growth inhibition) in the assay with Pseudomonas aeruginosa is 2 mg/L (≈ 0.715 µM). For the same compound, the inhibition (in general, the share of the control response that was lost under treatment) in assay [1] was “inactive”.

In the assay on Pseudomonas aeruginosa, `CC[C@H](C)[C@H](NC(=O)[C@H](CC(C)C)NC(=O)[C@H](C)NC(=O)[C@@H]1CCCN1C(=O)[C@H](CC(C)C)NC(=O)CNC(=O)[C@@H](NC(=O)[C@@H](NC(=O)[C@H](CC(C)C)NC(=O)[C@@H](NC(=O)[C@H](CCCCN)NC(=O)[C@H](CCCCN)NC(=O)[C@@H](NC(=O)[C@H](C)NC(=O)[C@@H](NC(=O)[C@@H](NC(=O)[C@H](CC(C)C)NC(=O)[C@H](CCCCN)NC(=O)[C@H](CCCCN)NC(=O)[C@@H](NC(=O)[C@H](Cc1ccccc1)NC(=O)[C@H](CO)NC(=O)[C@H](CCCCN)NC(=O)[C@H](Cc1c[nH]c2ccccc12)NC(=O)[C@@H](N)CCCCN)[C@@H](C)CC)[C@@H](C)O)[C@@H](C)O)C(C)C)C(C)C)[C@@H](C)O)[C@@H](C)O)C(=O)N[C@@H](CO)C(=O)O` returned an MIC of 2 mg/L (≈ 0.696 µM). The inhibition entry in assay [1], in assay [2] and in assay [3] was “inactive” throughout.

`CC(C)C[C@@H]1NC(=O)[C@H](CCCN)NC(=O)[C@H](C(C)C)NC(=O)[C@@H]2CCCN2C(=O)[C@@H](Cc2ccccc2)NC(=O)[C@H](CC(C)C)NC(=O)[C@H](CCCN)NC(=O)[C@H](C(C)C)NC(=O)[C@@H]2CCCN2C(=O)[C@@H](Cc2ccccc2)NC1=O` [GRAMICIDIN S] (cyclo(L[dF]PV[Orn]L[dF]PV[Orn])) showed an MIC against Pseudomonas aeruginosa of 0.2 mg/L (≈ 0.175 µM). Also, the inhibition entry in assay [1] and in assay [3] was “inactive” throughout.

In the assay with Pseudomonas aeruginosa, `CC(C)[C@H](NC(=O)[C@H](CCCNC(=N)N)NC(=O)[C@H](Cc1ccccc1)NC(=O)[C@H](CS)NC(=O)[C@H](Cc1c[nH]c2ccccc12)NC(=O)[C@H](CCCNC(=N)N)NC(=O)[C@@H](N)CCCNC(=N)N)C(=O)N[C@@H](CS)C(=O)N[C@@H](Cc1ccc(O)cc1)C(=O)N[C@@H](CCCNC(=N)N)C(=O)NCC(=O)N[C@@H](Cc1ccccc1)C(=O)N[C@@H](CS)C(=O)N[C@@H](Cc1ccc(O)cc1)C(=O)N[C@@H](CCCNC(=N)N)C(=O)N[C@@H](CCCCN)C(=O)N[C@@H](CS)C(=O)N[C@@H](CCCNC(=N)N)C(N)=O` [POLYPHEMUSIN I] (H-RRWCFRVCYRGFCYRKCR-NH2) showed an MIC of 2 mg/L (≈ 0.814 µM). In assay [1], the inhibition is above 75%.

GENTAMICIN displayed an MIC in the assay on Pseudomonas aeruginosa of 25 mg/L. Moreover, the inhibition result in assay [1] is “inactive”.

H-KWKSFIKKLTSAAKKVVTTAKPLISS-OH: the minimal inhibitory concentration (MIC) in the assay with Pseudomonas aeruginosa came to 2 mg/L. Moreover, in assay [1], the inhibition result was “inactive”.

H-KWKSFLKTFKSAVKTVLHTALKAISS-OH showed a minimum inhibitory concentration (MIC) against Pseudomonas aeruginosa of 2 mg/L. In addition, the inhibition entry in assay [1], in assay [2] and in assay [3] was “inactive” each time.

The compound H-KWKSFLRTFKSPVRTVFHTALKPISS-OH came in with a minimal inhibitory concentration (MIC) in the assay with Pseudomonas aeruginosa of 16 mg/L. In addition, in assay [1], the inhibition entry was “inactive”.

H-KWKSFLRTLKSPAKTVFHTALKAISS-OH: the minimal inhibitory concentration (MIC) against Pseudomonas aeruginosa was 16 mg/L. Besides, in assay [1], the inhibition result was “inactive”.

In the assay on Pseudomonas aeruginosa, H-RAVAVIIRLRRV-NH2 showed a minimal inhibitory concentration (MIC) of 33 mg/L. For the same compound, the inhibition in assay [4] is above 75%.

H-RLARIVPIRVAR-NH2: in the assay on Pseudomonas aeruginosa, the MIC is above 250 mg/L. Also, in assay [1], the inhibition result is “inactive”.

For the compound H-RLARIVVIRVAR-NH2, in the assay with Pseudomonas aeruginosa, the minimum inhibitory concentration (MIC) came to 50 mg/L. Also, the inhibition in assay [4] was above 75%. The inhibition result in assay [2] and in assay [3] was “Active” in each case.

As for H-RLWRIVVIRVAR-NH2, in the assay on Pseudomonas aeruginosa, the minimum inhibitory concentration (MIC) is 8 mg/L. In addition, the inhibition in assay [5] turned out to be 75%. Moreover, the inhibition entry in assay [2] and in assay [6] was “Active” in each case.

With H-RRAAVVLIVIRR-NH2, in the assay on Pseudomonas aeruginosa, 7 mg/L was the least that counted as inhibitory (MIC). In addition, in assay [4], the inhibition was above 75%.

Turning to H-RRWKIVVIRWRR-NH2, in the assay with Pseudomonas aeruginosa, the minimal inhibitory concentration (MIC) turned out to be 2 mg/L. Also, the inhibition in assay [5] came out at 75%. Moreover, the inhibition entry in assay [2] and in assay [3] was “Active” each time.

In turn, H-RRWRIVVIRVRR-NH2 registered an MIC in the assay on Pseudomonas aeruginosa of 2 mg/L. Also, the inhibition in assay [5] stood at 75%.

In the case of H-VRLRIRVAVIRA-NH2, the minimum inhibitory concentration (MIC) against Pseudomonas aeruginosa stood at 10 mg/L. In addition, in assay [1], the inhibition was above 75%.

The compound POLYMYXIN B gave an MIC against Pseudomonas aeruginosa of 0.5 mg/L. The inhibition entry in assay [2] and in assay [3] was “inactive” each time.
